Results collected from several papers.
Compare with care: the assays were run in different laboratories. ≈ marks a conversion by molar mass, not a printed value.
Organism: Bacillus subtilis

N#CC(=Cc1ccc([N+](=O)[O-])cc1)C1=NC(=O)C(=Cc2cn(-c3ccccc3)nc2-c2ccccc2)S1 — inhibition zone (microbial growth, well diffusion; 100000 µg/mL): 23 mm
O=C1NC(=S)S/C1=C\c1ccc(-c2ccc(N(c3ccccc3)c3ccccc3)cc2)cc1 — MBC (microbial killing, broth dilution; ATCC6633): > 1000 µg/mL
N#CC(=Cc1ccc(Cl)cc1)C1=NC(=O)C(=Cc2cn(-c3ccccc3)nc2-c2ccccc2)S1 — inhibition zone (microbial growth, well diffusion; 100000 µg/mL): 22 mm
CC[C@H]1OC(=O)[C@H](C)[C@@H](O[C@H]2C[C@@](C)(OC)[C@@H](O)[C@H](C)O2)[C@H](C)[C@@H](O[C@@H]2O[C@H](C)C[C@H](N(C)C)[C@H]2O)[C@](C)(O)C[C@@H](C)/C(=N\OCOCCOC)[C@H](C)[C@@H](O)[C@]1(C)O — inhibition zone (microbial growth, disc diffusion; ATCC6633; 20000 µg/mL, 24 h): 23 mm
O=C(O)c1ccc(-n2cc(/C=N/Nc3ccc(C(F)(F)F)cc3)c(-c3cccc(F)c3)n2)cc1 — MIC (microbial growth; ATCC6623): 12.5 µg/mL (≈ 26.7 µM)
O=C(N[C@H](CO)[C@H](O)c1ccc([N+](=O)[O-])cc1)C(Cl)Cl — inhibition zone (microbial growth, disc diffusion; 50 µg/disc): 21 mm
CCOC(=O)c1c(N)csc1-c1cn(-c2ccccc2)nc1-c1ccccc1 — inhibition zone (microbial growth, well diffusion; 100000 µg/mL): 23 mm
O=C(O)CN1C(=O)/C(=C/c2ccc(-c3ccc(N(c4ccccc4)c4ccccc4)cc3)cc2)NC1=S — MBC (microbial killing, broth dilution; ATCC6633): 3.9 µg/mL (≈ 7.71 µM)
Cc1c(NC(=O)CC2=NC(=O)CS2)c(=O)n(-c2ccccc2)n1C — inhibition zone (microbial growth, well diffusion; 100000 µg/mL): 26 mm
O=C(O)CN1C(=O)/C(=C/c2c3ccccc3c(-c3ccc(N(c4ccccc4)c4ccccc4)cc3)c3ccccc23)SC1=S — MBC (microbial killing, broth dilution; ATCC6633): > 1000 µg/mL
O=C(O)c1cn(C2CC2)c2cc(N3CCNCC3)c(F)cc2c1=O — inhibition zone (microbial growth; 6633; 1000 µg/mL): 29 mm
CN(/N=C/c1cn(-c2ccc(C(=O)O)cc2)nc1-c1cccc(F)c1)c1ccccc1 — MIC (microbial growth; ATCC6623): 12.5 µg/mL (≈ 30.2 µM)
O=C1NC(=S)N/C1=C\c1ccc(-c2ccc(N(c3ccccc3)c3ccccc3)cc2)cc1 — MBC (microbial killing, broth dilution; ATCC6633): > 1000 µg/mL
